Measured values as given in ChEMBL document CHEMBL3098000, “Imatinib analogs as potential agents for PET imaging of Bcr-Abl and c-KIT expression at a kinase level” (Bioorg Med Chem, 2014).
Values belong to the compound of their own block, whether it stands above or below them.

Columns and labels:
[1] = system: K562; test: Drug uptake in human K562 cells expressing Bcr-Abl after 30 mins; type: ADME, cell-based; settings: k562, 0.5 h
[2] = system: Intestine; test: Drug uptake in intestine of mouse xenografted with human U87 cells at 100 uCi, iv after 60 to 120 mins by PET analysis; type: ADME, organism-based, U-87MG ATCC; settings: in vivo
In short: (§1)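 Nude mice carried K562, U87 or U87WT tumor cells injected in Matrigel (200 μl) into the dorsal shoulder areas. [18F]STI-571, labeled by nucleophilic substitution, was given at 100 μCi/mouse i.v. MicroPET imaging was done at 30, 60 and 90 min, with images also shown at 60 and 120 min. Some mice were sacrificed at 60 or 90 min for tissue sampling and autoradiography.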

[3] = Drug uptake in mouse digestive tract xenografted with human U87WT cells expressing human wild type c-KIT at 100 uCi, iv after 15 to 120 mins by PET analysis; type: ADME, organism-based; settings: in vivo; in short: as §1
[4] = Drug uptake in mouse right shoulder xenografted with human U87 cells at 100 uCi, iv after 15 to 120 mins by PET analysis; type: ADME, organism-based, U-87MG ATCC; settings: in vivo, in the assay text read “U87WT cells” for “U87 cells”; in short: as §1
[5] = system: Tumour; test: Drug uptake in tumor of mouse xenografted with human U87 cells at 100 uCi, iv after 60 to 120 mins by PET analysis; type: ADME, organism-based, Neoplasm, U-87MG ATCC; settings: in vivo; in short: as §1
[6] = system: Liver; test: Drug uptake in liver of mouse xenografted with human U87WT cells expressing human wild type c-KIT at 100 uCi, iv after 60 to 120 mins by PET analysis; type: ADME, organism-based; settings: in vivo; in short: as §1
[7] = system: Tumour; test: Drug uptake in tumor of mouse xenografted with human U87WT cells expressing human wild type c-KIT at 100 uCi, iv after 60 to 120 mins by PET analysis; type: ADME, organism-based, Neoplasm; settings: in vivo; in short: as §1
[8] = Drug uptake in mouse digestive tract xenografted with human U87 cells at 100 uCi, iv after 15 to 120 mins by PET analysis; type: ADME, organism-based, U-87MG ATCC; settings: in vivo; in short: as §1
[9] = system: Tumour; test: Drug uptake in tumor of mouse xenografted with human K562 cells expressing Bcr-Abl at 100 uCi, iv after 60 to 120 mins by PET analysis; type: ADME, organism-based, Neoplasm; settings: in vivo; in short: as §1
[10] = system: Liver; test: Drug uptake in liver of mouse xenografted with human U87 cells at 100 uCi, iv after 60 to 120 mins by PET analysis; type: ADME, organism-based, U-87MG ATCC; settings: in vivo; in short: as §1
[11] = system: K562; test: Drug uptake in human K562 cells expressing Bcr-Abl after 30 to 210 mins in presence of unlabelled STI-571; type: ADME, cell-based
[12] = Drug uptake in mouse right shoulder xenografted with human K562 cells expressing Bcr-Abl at 100 uCi, iv after 15 to 120 mins by PET analysis; type: ADME, organism-based; settings: in vivo; in short: as §1
[13] = system: Intestine; test: Drug uptake in intestine of mouse xenografted with human U87WT cells expressing human wild type c-KIT at 100 uCi, iv after 60 to 120 mins by PET analysis; type: ADME, organism-based; settings: in vivo; in short: as §1
[14] = system: K562; test: Drug uptake in human K562 cells expressing Bcr-Abl after 1 to 2 hrs; type: ADME, cell-based
[15] = Drug uptake in mouse digestive tract xenografted with human K562 cells expressing Bcr-Abl at 100 uCi, iv after 15 to 120 mins by PET analysis; type: ADME, organism-based; settings: in vivo; in short: as §1
[16] = Drug uptake in human U87WT cells expressing human wild type c-KIT after 1 to 2 hrs; type: ADME, cell-based
In short: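 Cells were incubated with [18F]STI-571, and tracer accumulation and washout were measured at 1 and 2 h. U87WT cells were made by retroviral transduction of U87 cells with wild-type human c-KIT receptor. Specificity was tested by blocking with excess unlabelled STI-571.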

[17] = system: K562; test: Drug uptake in human K562 cells expressing Bcr-Abl incubated for 1 to 2 hrs measured after drug washout; type: ADME, cell-based
[18] = Drug uptake in human wild-type U87 cells incubated for 1 to 2 hrs measured after drug washout
[19] = Drug uptake in mouse right shoulder xenografted with human U87WT cells expressing human wild type c-KIT at 100 uCi, iv after 15 to 120 mins by PET analysis; type: ADME, organism-based; settings: in vivo; in short: as §1
[20] = system: Liver; test: Drug uptake in liver of mouse xenografted with human K562 cells expressing Bcr-Abl at 100 uCi, iv after 60 to 120 mins by PET analysis; type: ADME, organism-based; settings: in vivo; in short: as §1
[21] = system: Intestine; test: Drug uptake in intestine of mouse xenografted with human K562 cells expressing Bcr-Abl at 100 uCi, iv after 60 to 120 mins by PET analysis; type: ADME, organism-based; settings: in vivo; in short: as §1
[22] = target: Bcr/Abl fusion protein (Homo sapiens, UniProt P00519); test: Inhibition of Bcr-Abl (unknown origin) phosphorylation by spectrophotometric assay; type: protein assay
Chain of Bcr/Abl fusion protein (P00519 whole entry, the tested form may be a part): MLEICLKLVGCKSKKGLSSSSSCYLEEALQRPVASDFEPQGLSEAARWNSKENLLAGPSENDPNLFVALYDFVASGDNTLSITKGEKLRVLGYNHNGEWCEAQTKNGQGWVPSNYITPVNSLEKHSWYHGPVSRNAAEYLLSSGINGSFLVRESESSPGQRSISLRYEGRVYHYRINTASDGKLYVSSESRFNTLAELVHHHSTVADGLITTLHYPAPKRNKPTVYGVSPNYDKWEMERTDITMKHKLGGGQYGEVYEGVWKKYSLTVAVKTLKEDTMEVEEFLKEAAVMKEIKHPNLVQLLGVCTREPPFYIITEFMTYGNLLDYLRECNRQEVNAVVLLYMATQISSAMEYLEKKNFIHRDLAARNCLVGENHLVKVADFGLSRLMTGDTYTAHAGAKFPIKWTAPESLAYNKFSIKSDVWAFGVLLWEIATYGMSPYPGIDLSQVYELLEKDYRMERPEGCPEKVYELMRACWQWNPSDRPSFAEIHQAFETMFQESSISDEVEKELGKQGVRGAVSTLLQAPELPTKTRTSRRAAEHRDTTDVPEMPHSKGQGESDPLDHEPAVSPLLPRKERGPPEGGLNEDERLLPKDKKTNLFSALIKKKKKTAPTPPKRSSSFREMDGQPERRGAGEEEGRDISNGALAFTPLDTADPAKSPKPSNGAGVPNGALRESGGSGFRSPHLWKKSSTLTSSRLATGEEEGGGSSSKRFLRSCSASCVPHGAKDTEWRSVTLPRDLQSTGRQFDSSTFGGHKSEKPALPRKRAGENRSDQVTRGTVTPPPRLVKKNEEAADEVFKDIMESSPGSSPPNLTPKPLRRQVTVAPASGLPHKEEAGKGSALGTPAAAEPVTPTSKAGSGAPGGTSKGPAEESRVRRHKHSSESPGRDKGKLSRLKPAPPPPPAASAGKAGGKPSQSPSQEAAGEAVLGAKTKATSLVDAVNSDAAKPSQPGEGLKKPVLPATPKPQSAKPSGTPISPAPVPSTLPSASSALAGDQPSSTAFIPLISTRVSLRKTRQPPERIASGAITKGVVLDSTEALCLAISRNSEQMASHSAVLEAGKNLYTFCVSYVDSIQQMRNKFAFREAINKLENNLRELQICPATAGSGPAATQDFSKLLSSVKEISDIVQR
Chain of Bcr/Abl fusion protein (P11274 whole entry, further chain, the tested form may be a part): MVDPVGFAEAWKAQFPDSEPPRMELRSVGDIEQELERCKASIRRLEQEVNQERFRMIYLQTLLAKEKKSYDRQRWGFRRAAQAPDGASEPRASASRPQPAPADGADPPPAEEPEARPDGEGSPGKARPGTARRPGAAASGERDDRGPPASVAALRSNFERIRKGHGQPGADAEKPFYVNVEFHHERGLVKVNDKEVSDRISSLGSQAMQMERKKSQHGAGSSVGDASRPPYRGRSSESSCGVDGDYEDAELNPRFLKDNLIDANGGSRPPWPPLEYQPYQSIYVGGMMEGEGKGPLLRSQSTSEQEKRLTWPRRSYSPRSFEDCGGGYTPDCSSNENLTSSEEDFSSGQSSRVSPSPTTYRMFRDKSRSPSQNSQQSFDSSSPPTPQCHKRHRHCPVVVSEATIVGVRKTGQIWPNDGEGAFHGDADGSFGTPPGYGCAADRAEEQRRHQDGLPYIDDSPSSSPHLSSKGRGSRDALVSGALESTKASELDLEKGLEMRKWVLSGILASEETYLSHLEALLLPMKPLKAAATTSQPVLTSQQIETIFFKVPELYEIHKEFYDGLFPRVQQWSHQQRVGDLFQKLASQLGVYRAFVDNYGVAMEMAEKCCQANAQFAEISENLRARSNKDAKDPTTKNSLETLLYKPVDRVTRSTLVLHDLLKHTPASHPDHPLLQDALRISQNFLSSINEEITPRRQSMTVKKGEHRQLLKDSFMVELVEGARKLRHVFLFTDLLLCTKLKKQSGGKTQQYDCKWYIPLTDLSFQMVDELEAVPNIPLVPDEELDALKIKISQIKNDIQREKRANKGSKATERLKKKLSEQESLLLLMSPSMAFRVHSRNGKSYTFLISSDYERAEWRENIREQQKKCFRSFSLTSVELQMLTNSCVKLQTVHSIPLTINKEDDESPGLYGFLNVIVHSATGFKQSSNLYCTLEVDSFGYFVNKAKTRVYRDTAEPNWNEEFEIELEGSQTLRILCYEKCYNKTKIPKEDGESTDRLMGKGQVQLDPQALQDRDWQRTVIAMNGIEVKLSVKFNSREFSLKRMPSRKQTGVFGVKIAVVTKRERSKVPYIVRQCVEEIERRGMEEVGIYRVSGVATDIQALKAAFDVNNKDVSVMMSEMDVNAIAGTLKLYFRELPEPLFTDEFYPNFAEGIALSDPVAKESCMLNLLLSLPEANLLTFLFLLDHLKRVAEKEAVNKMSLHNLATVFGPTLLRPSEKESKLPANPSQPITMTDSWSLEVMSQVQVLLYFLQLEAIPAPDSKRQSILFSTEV

[23] = system: Intestine; test: Drug uptake in intestine of mouse xenografted with human U87 cells after 45 mins by PET analysis; type: ADME, U-87MG ATCC; settings: in vivo, 0.75 h
[24] = system: Mus musculus; test: Drug uptake in mouse xenografted with human K562 cells expressing Bcr-Abl after 45 mins by PET analysis; type: ADME, organism-based; settings: in vivo, 0.75 h
[25] = system: Intestine; test: Drug uptake in intestine of mouse xenografted with human U87WT cells expressing human wild type c-KIT after 45 mins by PET analysis; type: ADME, tissue-based; settings: in vivo, 0.75 h

Compound: Cc1ccc(NC(=O)c2ccc(CN3CCN(Cc4ccc(I)cc4)CC3)cc2)cc1Nc1nccc(-c2cccnc2)n1
IC50 [22]: 0.739 µM

Compound: OC[C@H]1O[C@@H](O)[C@H]([18F])[C@@H](O)[C@@H]1O [FLUDEOXYGLUCOSE-F18]
Drug uptake [23]: Active | Drug uptake [24]: Active | Drug uptake [25]: Active

Next, values leading:

Drug uptake [1]: Active | Drug uptake [2]: Active | Drug uptake [3]: Active | Drug uptake [4]: Active | Drug uptake [5]: Active | Drug uptake [6]: Active | Drug uptake [7]: Active | Drug uptake [8]: Active | Drug uptake [9]: Active | Drug uptake [10]: Active | Drug uptake [11]: Not Active | Drug uptake [12]: Active | Drug uptake [13]: Active | Drug uptake [14]: Active | Drug uptake [15]: Active | Drug uptake [16]: Not Active | Drug uptake [17]: Active | Drug uptake [18]: Not Active | Drug uptake [19]: Active | Drug uptake [20]: Active | Drug uptake [21]: Active
Compound: Cc1ccc(NC(=O)c2ccc(CN3CCN(CC[18F])CC3)cc2)cc1Nc1nccc(-c2cccnc2)n1

IC50 [22]: 7.08 µM
Compound: Cc1ccc(NC(=O)c2ccc(CN3CCN(CCO)CC3)cc2)cc1Nc1nccc(-c2cccnc2)n1

IC50 [22]: 1.38 µM
Compound: Cc1ccc(NC(=O)c2ccc(CN3CCN(CCF)CC3)cc2)cc1Nc1nccc(-c2cccnc2)n1
